Where two headings read alike, the source gives them in different places. Bounds are passed on as bounds.

In one data set the test system is kidney (HEK293). The note with it: read-out: HEK293 IC50; cytotoxicity; ref Guigemende 2010; cited from earlier work.
In data set [1] the test system is Human foreskin fibroblast (HFF). The note with it: read-out: HFF IC50; cytotoxicity; ref Guigemende 2010; cited from earlier work.
Data set [2] in a line: Kinetic aqueous solubility by nephelometry. The note with it: pH 6.5 phosphate buffer; 30 min at room temperature; 1% DMSO. The data set is classed as physicochemical.
The target of another data set is human albumin column (Homo sapiens, UniProt P02768). Briefly: Chromatography-based protein binding. The data set is classed as in vitro ADME. As to conditions: plasma protein binding estimated using a chromatographic method.
Sequence of human albumin column (P02768 25-609): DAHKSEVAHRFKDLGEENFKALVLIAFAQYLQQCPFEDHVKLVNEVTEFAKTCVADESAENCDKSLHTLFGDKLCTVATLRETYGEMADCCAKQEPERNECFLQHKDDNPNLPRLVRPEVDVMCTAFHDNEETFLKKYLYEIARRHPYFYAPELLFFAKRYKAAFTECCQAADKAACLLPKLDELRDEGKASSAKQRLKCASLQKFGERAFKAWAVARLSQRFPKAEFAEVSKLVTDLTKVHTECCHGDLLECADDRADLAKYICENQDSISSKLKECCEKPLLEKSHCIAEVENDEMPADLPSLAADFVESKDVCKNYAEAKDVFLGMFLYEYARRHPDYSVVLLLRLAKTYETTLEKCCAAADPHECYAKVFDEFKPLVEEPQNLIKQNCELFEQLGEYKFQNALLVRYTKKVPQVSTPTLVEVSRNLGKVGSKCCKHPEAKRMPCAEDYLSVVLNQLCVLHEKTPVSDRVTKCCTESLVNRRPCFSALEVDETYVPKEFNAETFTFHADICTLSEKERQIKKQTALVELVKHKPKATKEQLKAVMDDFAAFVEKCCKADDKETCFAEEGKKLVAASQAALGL
The test system of a further data set is B lymphocyte (RAJI). As to conditions: read-out: RAJI IC50; cytotoxicity; ref Guigemende 2010; cited from earlier work.
Another data set deals with hepatocytes (HC04). As to conditions: read-out: HC04 IC50; cytotoxicity; ref Guigemende 2010; cited from earlier work.
Data set [3] relates to five mammalian cell lines (HFF, HEK293, HC04, RAJI, NR-9456). Briefly: Cytotoxicity across five mammalian cell lines / in vitro therapeutic index. Type of data set: cell-based. The note with it: at the concentrations tested.
Data set [4] has as its system T. gondii RH-dTom tachyzoites in pretreated HFF cells. Kind of data set: Host cell pre-treatment assay. Type of data set: cell-based, Toxoplasma gondii. The note with it: HFF cells exposed to 10 μM for 24 h, washed, then infected with RH-dTom. In outline: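 HFF seeded at 20,000 cells/well in D10 and grown to confluence. Treated with 10 μM test compound for 24 h, then washed three times with D10 media. Infected with 2,000 RH-dTom (red fluorescent dTomato) tachyzoites. Parasite growth read by fluorescence at day 5 (methods) or day 4 (figure legend) post-infection. Run in triplicate.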

A short description of data set [5]: Partition coefficient by gradient HPLC. Type of data set: physicochemical.
Data set [6] can be described thus: Metabolic stability in human liver microsomes. The data set is classed as in vitro ADME. As to conditions: for CLint, in vitro / T1/2: 1 μM, 0.4 mg/mL protein. (Liver microsomes are a subcellular fraction often used to study metabolism.)
For data set [7], the system named is murine-derived macrophage (NR-9456). Briefly: Cell toxicity assay. The data set is classed as cell-based. The note with it: read-out: NR-9456 IC50, 24 h. In outline: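 Bone marrow-derived murine macrophages kept in D10 (DMEM, 10% heat-inactivated bovine serum, 2 mM L-glutamine, penicillin/streptomycin, 20% Medium 199, gentamicin) at 37°C, 5% CO2. Grown to confluence in 96-well plates, then exposed to test compound at 0 to 100 μM for 24 h. Alamar blue added for 4 h, and fluorescence read for IC50.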

Data set [8] is described as follows: Metabolic stability in mouse liver microsomes. The data set is classed as in vitro ADME. As to conditions: for CLint, in vitro / T1/2: 1 μM, 0.4 mg/mL protein.
For data set [9], the system named is T. gondii RH-dTom tachyzoites. Kind of data set: In vivo T. gondii survival study. The note with it: lethal dose of T. gondii strain RH tachyzoites. Also noted: species or system Swiss Webster CFW mice.
The subject of data set [10] is Salmonella typhimurium (TA100 strain). Kind of data set: Bacterial reverse mutation. The data set is classed as cell-based. As to conditions: for Ames Assay (TA100): 3x the averaged T. gondii IC50, 48 replicates, point mutagenicity.
The test system of a further data set is T. gondii. Kind of data set: T. gondii inhibition in vitro. The data set is classed as cell-based, Toxoplasma gondii. Put shortly:
(§1)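 Confluent HFF (20,000 cells/well, D10, 37°C, 5% CO2) infected with 2,000 dTomato-expressing tachyzoites (type I RH or type II PRU). Invasion allowed for 12 h, then media replaced. Test compound added at 0 to 100 μM in duplicate. Parasite fluorescence read at day 5 post-infection for IC50.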

In a further data set the test system is T. gondii PRU-dTom. Kind of data set: T. gondii PRU-dTom. The data set is classed as cell-based. As to conditions: Toxoplasma gondii, 120 h, read-out: T. gondii PRU-dTom IC50. In outline: as §1
[11] abbreviates: cytotoxicity, 0 to 100 μM, Alamar blue.

By IC50 is commonly meant the concentration that inhibits the measured activity by half. As to `CCOc1ccc(/C=C/c2nc(=O)c3ccccc3o2)cc1` [KG3], the IC50 was greater than 40 µM with kidney (HEK293); greater than 40 µM in data set [1]; greater than 40 µM in the data set with B lymphocyte (RAJI); greater than 40 µM in the data set on hepatocytes (HC04); greater than 100 µM in data set [7] (setting [11]). The compound also gave a Sol6.5 kinetic solubility in data set [2] of 1.2 to 2.2 µg/mL. Moreover, the “cPPB (% bound)” value on human albumin column was 99 % bound. The “Cell lines whose growth was inhibited” value in data set [3] was “did not inhibit the growth of any of the five cell lines”. The “Decrease of T. gondii growth after host cell pre-treatment” value (shortened to “Decrease of T. gondii growth”) in data set [4] was 21%. Besides, in data set [5], the “gLogD (pH 7.4)” value is listed as 2.8. Besides, the “Predicted EH (hepatic extraction ratio)” value in [6] was 0.88. The figures for the “CLint, in vitro” value in data set [6] and in data set [8] were 129 μL/min/mg protein and greater than 886 μL/min/mg protein, respectively. For the same compound, the T1/2 is reported as 9 min in data set [6] and less than 2 min in data set [8]. Moreover, the “Mice spared (survival)” value in data set [9] (20 mg/kg IP twice daily) came out at 33%. Besides, the “Ames Assay (TA100)” value in data set [10] is given as “Negative”.
Consider `CC(C)(C)c1cc(C2C(C#N)=C(N)OC3=C2C(=O)CCC3)cc(C(C)(C)C)c1O` (stereo not drawn) [KG7], for which the concentration for half-maximal inhibition (IC50) in the data set with kidney (HEK293) is greater than 36 µM; in data set [1], greater than 36 µM; with B lymphocyte (RAJI), 3 µM; with hepatocytes (HC04), 3 µM; in data set [7] (setting [11]) it was greater than 100 µM. In [2], this compound had a Sol6.5 kinetic solubility of 3.1 to 6.3 µg/mL. In addition, the “cPPB (% bound)” value on human albumin column is 93 % bound. In [3], the “Cell lines whose growth was inhibited” value is recorded as 2/5. The “Decrease of T. gondii growth” value in data set [4] is given as “no effect”. Also, in data set [5], the “gLogD (pH 7.4)” value is listed as 3.9. For the same compound, the entries for the “Predicted EH (hepatic extraction ratio)” value in data set [6] and in [8] were 0.97 and greater than 0.94, respectively. In addition, the figures for the “CLint, in vitro” value in data set [6] and in [8] were 746 μL/min/mg protein and greater than 886 μL/min/mg protein, respectively. The T1/2 in [6] was 2 min; in data set [8], less than 2 min. Also, the “Ames Assay (TA100)” value in [10] is “Negative”. Moreover, in [10] (TA100 strain), the “Effect on S. typhimurium growth in Ames assay” value was “appeared to inhibit S. typhimurium growth”.
Take `NNC(=O)c1ccncc1` [isoniazid]: in the data set on T. gondii (data not shown), the “Efficacy against Toxoplasma gondii in vitro” value was “no efficacy”.
As for `CCc1nc(N)nc(N)c1-c1ccc(Cl)cc1` [Pyrimethamine, reference compound], the IC50 was greater than 100 µM with kidney (HEK293); 0.79 µM in the data set with T. gondii PRU-dTom; greater than 100 µM in [1]; greater than 100 µM with B lymphocyte (RAJI); greater than 100 µM in the data set with hepatocytes (HC04); 0.25 to 1.5 µM in the data set with T. gondii (Toxoplasma gondii, read-out: T. gondii IC50 in vitro). Moreover, in data set [7] (Mus musculus, Macrophage), the IC50 was greater than 100 µM. Further, the “Mice spared (survival)” value in data set [9] (21 mg/kg) is recorded as 100%.
Turning to `CC(C)(C)c1cc(/N=N/C(=O)c2ccncc2)cc(C(C)(C)C)c1O` [KG8], the IC50 in the data set on kidney (HEK293) was 0.97 µM; in data set [1] it was greater than 28 µM; in the data set on B lymphocyte (RAJI), 0.68 µM; in the data set on hepatocytes (HC04) it was greater than 28 µM; in [7] (setting [11]), greater than 100 µM. In addition, the Sol6.5 kinetic solubility in data set [2] is 3.1 to 6.3 µg/mL. Besides, the “cPPB (% bound)” value at human albumin column is listed as greater than 99.5 % bound. In addition, in [3], the “Cell lines whose growth was inhibited” value was 2/5. The “Decrease of T. gondii growth” value in data set [4] was “no effect”. In [5], the “gLogD (pH 7.4)” value is recorded as 3.9. Also, the “Predicted EH (hepatic extraction ratio)” value in data set [6] is reported as 0.6. The “CLint, in vitro” value in data set [6] is recorded as 37 μL/min/mg protein; in data set [8], 180 μL/min/mg protein. The T1/2 in data set [6] was 47 min; in data set [8] it was 10 min. The “Ames Assay (TA100)” value in [10] is “Negative”.

Source of the values: publication PMC5809185 (Parasitology international, 2018).
